Here are results for 24 sequences from the EternaBench riboswitch data.

This data set has as its system MS2 coat protein. The experiment in a line: apparent Kd, MS2 coat protein; higher = weaker binding; RNA-MaP array; FMN 200 µM where present. The essentials: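 The apparent Kd is reported as the median of filtered per-cluster binding-curve fits. To get these curves, designs transcribed by stalled E. coli RNA polymerase on Illumina sequencing-chip clusters were titrated with SNAP-549-labelled MS2 coat protein from 0.7 or 1.5 nM, doubling to 3 µM. Titrations were run without and then with constant ligand in 100 mM Tris-HCl pH 7.5, 80 mM KCl, 4 mM MgCl2, BSA, DTT, yeast tRNA and Tween-20, and green signal was normalised to red-channel RNA signal and control-cluster median Fmax.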

The mark [1] stands for this setting: designed as: OFF switch for flavin mononucleotide, no ligand.
Setting [2] is: ligand present: flavin mononucleotide, designed as: OFF switch for flavin mononucleotide.
Setting [3] is: designed as: ON switch for flavin mononucleotide, no ligand.
[4] abbreviates: ligand present: flavin mononucleotide, designed as: ON switch for flavin mononucleotide.

By apparent Kd is commonly meant the concentration giving half-maximal binding under the conditions of the assay. Consider “UGUCGGAGCAGAGGAUAUACAUGAGGAUCACCCAUGUAAUAAAUCCAAGCCUGGAAACAGGCAAUGUAGAAGGCUGCUCCGACA”, for which the “apparent Kd” value by setting is: under setting [1], 16.8 nM; under setting [2], 80.2 nM.
In the case of “GCCAUCGCAUGAGGAUAUGCUCCGGUUUCCGGAGCAGAAGGUAUGUCAUAAGACAUGAGGAUCACCCAUGUAGGUAAGAUGGCA”, the “apparent Kd” value by setting is: under setting [3], 221 nM; under setting [4], 31.3 nM.
As to “GCAUGGUAUGAGAAGGCAUAAUUUAUCUAACAACAUGAUUACAUGAGGAUCACCCAUGUUUCCAAUGAGGAUAUCAUACCGUGC”, the “apparent Kd” value stood at 7.83 nM under setting [1] and 7.12 nM under setting [2].
Regarding “AGUACUCAAAGAGUACCAAUACGAACAUGAGGAUCACCCAUGUAGGAUAUGCUACUCAAAGAGUAGCAGAAGGACAUGUGCCUA”, the “apparent Kd” value runs as follows: under setting [1], 18.2 nM; under setting [2], 82.3 nM.
Turning to “GGACGUCACAUUUACAUGAGGAUCACCCAUGUCGAAAGACAUGAGGAUAUGCAUCCUAAUUGGAUGCAGAAGGCAUGGACGUCC”, the “apparent Kd” value under setting [3] was 335 nM and the “apparent Kd” value under setting [4] turned out to be 245 nM.
As for “GAAGAGACAGGAUAUACAUGAGGAUCACCCAUGUGAGGAUGUUGGAGGCGGAGGAGGUGUAGAAGGGUCAAAGA”, the “apparent Kd” value came to 31.2 nM under setting [1] and 28.7 nM under setting [2].
Consider “UAAUAGUGAGGAUAUACAGAAUCUGGGUCCCGCGUGUUGAGACAUGAGGAUCACCCAUGUAGAAGGCACAAAAU”, for which the “apparent Kd” value by setting is: under setting [1], 108 nM; under setting [2], 42.5 nM.
In the case of “AAACAUGUCCGAGGAUAUCUGAGAUCAUUUUCAAGAGAAGGCGGACAUGAGGAUCACCCAUGUCUCUCCUCAUCAACGCCAAAU”, the “apparent Kd” value was found to be 26.9 nM under setting [1] and 51.7 nM under setting [2].
As for “GGAUGGACCCAGAAGGGCAGAUUCCGAGGGAUUUGAGAUGAGCGGAUAUGUAGGAUAUGGGUGGACAUGAGGAUCACCCAUGUC”, the “apparent Kd” value by setting is: under setting [3], 231 nM; under setting [4], 46.6 nM.
Regarding “GGUUACACAGGAUAUACAUGAGGAUCACCCAUGUCGAGCCGACCCGGAUGCACCUAAAGUAGAAGGGUGAGCUG”, the “apparent Kd” value reads like this: under setting [1], 21.8 nM; under setting [2], 22.7 nM.
Take “GUGUCUUGGGAGAAGGCCGUAUGCAAAGCAUACGGAGGAUAUUCAUACCGGAAACGGACAUGAGGAUCACCCAUGUGGCACAAA”: the “apparent Kd” value reads like this: under setting [3], 947 nM; under setting [4], 34.8 nM.
As to “CGCGAUGCGGUUGGCCCUGGGCGAGAGGAUAUGGGCAGCAGGACAUGAGGAUCACCCAUGUUCUCUCAGAAGGCUCGAGCAGGC”, the “apparent Kd” value reads like this: under setting [3], 247 nM; under setting [4], 24.5 nM.
On to “UUUUAGUCAGGAUAUACAUUUUUUUAAUUAUUUAUAAUAUUACAUGAGGAUCACCCAUGUAGAAGGGACAUUUU”, for which the “apparent Kd” value by setting is: under setting [1], 28.6 nM; under setting [2], 26.2 nM.
On the same counts, the results for “AAAUUUAACGAAGGAUAUGGUGACAUGAGGAUCACCCAUGUUAAUUUUGUGAUCUUGUUUAAGUUCCAGAAGGUCGUAUACAUA” are 210 nM and 600 nM.
For the sequence “ACAGAGGCUGACAUGAGGAUCACCCAUGUUAGAUUGUUAUGUCAGGAUAUUAUCUGGCAACCAGAUGAGAAGGGACCCUCUGUG”, the “apparent Kd” value was found to be 22.6 nM under setting [3] and 7.54 nM under setting [4].
For “GGACGUCACAUGAACAUGAGGAUCACCCAUGUAACUAGACAUGAGGAUAUGGAACCUAAUUGGUUCCAGAAGGCAUGGACGUCC” the same measures were 194 nM and 32.2 nM.
For “UUCCUACAUGAGGAUCACCCAUGUGAGGAUAUGCAUCGUAUUAUUCUCGUAUGUAGUAGCAGAAGGCGCAUUGG”, the “apparent Kd” value came out at 25.9 nM under setting [1] and 89.6 nM under setting [2].
For “AGAUUUAAUGAGGAUAUCGUAUUGGAUAUAGUGCGAGAAGGCAUUACAUGAGGAUCACCCAUGUUUUGUUGGGA” the same measures were 31.8 nM and 74.1 nM.
“CGCUAAGAGAACGAUACGAAUAGACAUGAGGAUCACCCAUGUAGAAGGACAACGGAAUAAACGUUGUAGGAUAUACAUUUAGCG”: the “apparent Kd” value runs as follows: under setting [1], 17.4 nM; under setting [2], 45.3 nM.
For the sequence “GUUAAGGUAGGAUAUACGAUAAGAUAGGGUAGAUAUAUAACACAUGAGGAUCACCCAUGUAGAAGGACCAAUUG”, the “apparent Kd” value by setting is: under setting [1], 38.3 nM; under setting [2], 105 nM.
For “CUAUUACGAGGAUAUGAUUUAAAUAACAUGAGGAUCACCCAUGUUUUUACGUUAUUAUGUUUAGAAGGCGUAUUGU” the same measures were 50.1 nM and 31.4 nM.
As for “CGACAGCACACAGGAUAUCCUCGACUUUGUCGAGGAGAAGGGUGUAAACAUGAGGAUCACCCAUGUAUGCUGUCGAAAUUUAAU”, the “apparent Kd” value reads like this: under setting [3], 308 nM; under setting [4], 30.7 nM.
For “CGGUGCUGAGGAUAUACAUGAGGAUCACCCAUGUGUGCCAGCUAGAAGACUGGCACUUGUAGAAGGCAGUACUG”, the “apparent Kd” value by setting is: under setting [1], 11.4 nM; under setting [2], 20.5 nM.
In the case of “GAGUCUCUAUUAGAACCGAUACGAACAUGAGGAUCACCCAUGUAGGAUAUGCUAAAAGUUGUGUUGCAGAAGGACAUUUAAAGC”, the “apparent Kd” value under setting [1] came out at 10.6 nM and the “apparent Kd” value under setting [2] is 9.89 nM.
